Reference: ChEMBL document CHEMBL3600344, “Novel thiourea-based sirtuin inhibitory warheads” (Bioorg Med Chem Lett, 2015)
Blank lines part the entries; values can stand above or below the compound they belong to. Peptide text beside a SMILES is read from it.

What was measured:
[1] = Antioxidant activity assessed as inhibition of superoxide radical anion generation at 200 uM after 5 mins in presence of NBT and NADH relative to control; assay type: physicochemical
[2] = target: T1, NAD-dependent protein deacetylase sirtuin-2 (Homo sapiens, UniProt Q8IXJ6); assay: Inhibition of human His6-tagged SIRT2 using H2N-HK-(Nepsilon-acetyl-lysine)-LM-COOH as substrate after 10 mins by HPLC analysis
T1 sequence (Q8IXJ6 whole entry): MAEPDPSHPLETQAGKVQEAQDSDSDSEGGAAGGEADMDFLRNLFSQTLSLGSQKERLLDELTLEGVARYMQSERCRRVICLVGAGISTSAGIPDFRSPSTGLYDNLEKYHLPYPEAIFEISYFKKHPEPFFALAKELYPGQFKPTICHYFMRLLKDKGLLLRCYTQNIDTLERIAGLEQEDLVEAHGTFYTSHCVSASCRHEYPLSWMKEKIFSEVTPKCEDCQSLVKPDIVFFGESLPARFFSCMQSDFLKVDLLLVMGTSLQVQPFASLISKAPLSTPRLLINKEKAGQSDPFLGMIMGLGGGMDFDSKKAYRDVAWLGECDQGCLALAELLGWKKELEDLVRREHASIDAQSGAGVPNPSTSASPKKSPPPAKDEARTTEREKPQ

[3] = target: T2, NAD-dependent protein deacetylase sirtuin-1 (Homo sapiens, UniProt Q96EB6); assay: Inhibition of human His6 or GST-tagged SIRT1 using H2N-HK-(Nepsilon-acetyl-lysine)-LM-COOH as substrate after 10 mins by HPLC analysis
T2 sequence (Q96EB6 whole entry): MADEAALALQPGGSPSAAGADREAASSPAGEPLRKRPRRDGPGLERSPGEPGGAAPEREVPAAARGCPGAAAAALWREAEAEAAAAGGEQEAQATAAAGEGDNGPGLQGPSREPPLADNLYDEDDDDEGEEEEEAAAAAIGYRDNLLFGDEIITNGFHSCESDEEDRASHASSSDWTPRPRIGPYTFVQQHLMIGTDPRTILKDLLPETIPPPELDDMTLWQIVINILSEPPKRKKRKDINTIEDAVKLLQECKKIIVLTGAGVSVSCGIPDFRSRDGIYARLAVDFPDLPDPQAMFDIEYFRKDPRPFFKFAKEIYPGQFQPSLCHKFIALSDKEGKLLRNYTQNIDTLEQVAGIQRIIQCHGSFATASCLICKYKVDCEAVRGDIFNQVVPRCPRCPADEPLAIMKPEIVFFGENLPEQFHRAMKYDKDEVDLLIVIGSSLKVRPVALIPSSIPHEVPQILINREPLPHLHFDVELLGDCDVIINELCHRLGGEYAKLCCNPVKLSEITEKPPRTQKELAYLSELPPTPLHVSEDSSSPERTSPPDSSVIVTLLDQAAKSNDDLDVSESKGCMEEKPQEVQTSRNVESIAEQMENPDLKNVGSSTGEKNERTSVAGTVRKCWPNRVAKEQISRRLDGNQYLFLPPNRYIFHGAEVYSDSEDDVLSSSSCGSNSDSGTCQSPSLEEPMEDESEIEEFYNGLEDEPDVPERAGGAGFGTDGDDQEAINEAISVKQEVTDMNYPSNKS

[4] = target: T3, NAD-dependent protein deacetylase sirtuin-3, mitochondrial (Homo sapiens, UniProt Q9NTG7); assay: Inhibition of human His6-tagged SIRT3 using H2N-HK-(Nepsilon-acetyl-lysine)-LM-COOH as substrate after 8 mins by HPLC analysis
T3 sequence (Q9NTG7 whole entry): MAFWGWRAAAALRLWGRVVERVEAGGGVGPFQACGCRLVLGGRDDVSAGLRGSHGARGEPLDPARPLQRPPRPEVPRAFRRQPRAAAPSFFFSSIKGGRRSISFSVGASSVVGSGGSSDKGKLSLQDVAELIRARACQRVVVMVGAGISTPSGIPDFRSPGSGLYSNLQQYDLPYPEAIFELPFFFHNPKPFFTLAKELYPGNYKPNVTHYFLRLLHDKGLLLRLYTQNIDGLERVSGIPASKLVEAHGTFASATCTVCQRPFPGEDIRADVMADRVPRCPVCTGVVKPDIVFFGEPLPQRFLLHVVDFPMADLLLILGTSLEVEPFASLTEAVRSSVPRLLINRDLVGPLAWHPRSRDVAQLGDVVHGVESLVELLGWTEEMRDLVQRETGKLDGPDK

[5] = Stability of the compound assessed as Streptomyces griseus pronase-mediated degradation by measuring compound remaining at 160 uM after 60 mins by HPLC analysis; assay type: ADME; settings: read-out: Stability
Outline: (§1)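 Compound incubated with pronase (broad-specificity protease mixture), percent compound remaining followed over time up to 60 min; a control peptide incubated under the same condition.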

[6] = target: NAD-dependent protein deacylase sirtuin-5, mitochondrial (Homo sapiens, UniProt Q9NXA8); assay: Inhibition of human SIRT5 using CH3CONH-AR-(Nepsilon-succinyl-lysine)-ST-CONH2 as substrate after 5 mins by HPLC analysis
[7] = target: NAD-dependent protein deacylase sirtuin-6 (Homo sapiens, UniProt Q8N6T7); assay: Inhibition of human SIRT6 using H2N-EALPK-(Nepsilon-myristoyl-lysine)-TGGPQ-CONH2 as substrate after 12 mins by HPLC analysis
[8] = Stability of the compound assessed as Streptomyces griseus pronase-mediated degradation at 160 uM measured within 3 mins by HPLC analysis; assay type: ADME; settings: 0.05 h; outline: as §1

Chain of NAD-dependent protein deacylase sirtuin-5, mitochondrial (Q9NXA8 whole entry): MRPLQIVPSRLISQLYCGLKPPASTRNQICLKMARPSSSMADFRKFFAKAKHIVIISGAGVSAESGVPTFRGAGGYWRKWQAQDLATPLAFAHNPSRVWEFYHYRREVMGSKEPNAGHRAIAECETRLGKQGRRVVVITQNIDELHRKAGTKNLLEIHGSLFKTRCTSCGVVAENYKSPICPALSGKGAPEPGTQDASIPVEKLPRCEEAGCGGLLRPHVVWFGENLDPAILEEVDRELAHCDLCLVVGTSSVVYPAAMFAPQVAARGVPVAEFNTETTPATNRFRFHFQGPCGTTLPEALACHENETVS
Chain of NAD-dependent protein deacylase sirtuin-6 (Q8N6T7 whole entry): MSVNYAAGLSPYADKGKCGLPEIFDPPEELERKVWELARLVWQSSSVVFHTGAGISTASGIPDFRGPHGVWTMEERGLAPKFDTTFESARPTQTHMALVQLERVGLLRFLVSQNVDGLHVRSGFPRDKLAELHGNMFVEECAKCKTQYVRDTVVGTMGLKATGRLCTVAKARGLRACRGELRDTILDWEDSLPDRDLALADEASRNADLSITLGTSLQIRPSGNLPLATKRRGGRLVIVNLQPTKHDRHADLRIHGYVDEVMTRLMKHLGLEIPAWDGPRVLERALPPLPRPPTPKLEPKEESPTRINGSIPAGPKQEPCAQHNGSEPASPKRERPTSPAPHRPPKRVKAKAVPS

SMILES: CC(=O)NCCCC[C@H](NC(=O)[C@H](CCCCNC(=S)Nc1ccccc1)NC(=O)[C@H](CCCCNC(C)=O)NC(C)=O)C(N)=O
IC50 [3]: 62.9 µM

SMILES: CC(=O)NCCCC[C@H](NC(=O)[C@H](CCCCNC(=S)NCC(=O)O)NC(=O)[C@H](CCCCNC(C)=O)NC(C)=O)C(N)=O
IC50 [6]: > 100 µM

SMILES: CC(=O)NCCCC[C@H](NC(=O)[C@H](CCCCNC(=S)NCCC(=O)O)NC(=O)[C@H](CCCCNC(C)=O)NC(C)=O)C(N)=O
IC50 [7]: 2400 µM | IC50 [6]: 5 µM

SMILES: CC(=O)NCCCC[C@H](NC(=O)[C@H](CCCCNC(=S)NCCCC(=O)O)NC(=O)[C@H](CCCCNC(C)=O)NC(C)=O)C(N)=O
IC50 [6]: > 100 µM

SMILES: CSCC[C@H](NC(=O)[C@H](CC(C)C)NC(=O)[C@H](CCCCNC(C)=O)NC(=O)[C@H](CCCCN)NC(=O)[C@@H](N)Cc1cnc[nH]1)C(=O)O (H-HKK(Ac)LM-OH)
Stability [8]: Unstable

The next lines start with the values.

inhibition (INH) [1]: 6%
SMILES: CC(=O)NCCCC[C@H](NC(=O)[C@H](CCCCNC(C)=S)NC(=O)[C@H](CCCCNC(C)=O)NC(C)=O)C(N)=O

IC50 [2]: 30.4 µM | IC50 [3]: 49.9 µM | IC50 [4]: 5.4 µM
SMILES: CC(=O)NCCCC[C@H](NC(=O)[C@H](CCCCNC(N)=S)NC(=O)[C@H](CCCCNC(C)=O)NC(C)=O)C(N)=O

remaining at 1 h, 160 µM [5]: 88% | IC50 [2]: 1.65 µM | IC50 [3]: 5.6 µM | IC50 [4]: 2.2 µM | inhibition (INH) [1]: 50%
SMILES: CNC(=S)NCCCC[C@H](NC(=O)[C@H](CCCCNC(C)=O)NC(C)=O)C(=O)N[C@@H](CCCCNC(C)=O)C(N)=O
